B1: tRNA (parent)
chain: GUUCCGUUGGCGUAAUGGUAACGCGUCUCCCUCCUAAGGAGAAGACUGCGGGUUCGAGUCCCGUACGGAACG

Variants of: B1
Experiment: yeast fitness, log relative to wild type (ln ratio); higher = fitter; tRNA-Arg(CCU), competitive growth, 37 C, 1 M NaCl
In short: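 A combinatorial tRNA-Arg(CCU) variant library was carried on a HIS3 centromeric plasmid in BY4742 lacking the chromosomal gene, from two independent transformations. Pools grew 4 generations in SC-HIS at 30 °C, then ~6.5 generations (~26.5 h) in SC-HIS 1M NaCl at 37 °C, with three outputs per input. Variants were counted by 125 bp paired-end Illumina sequencing. Fitness is ln of each genotype's generations (OD-scaled log2 output/input frequency, inverse-variance weighted across replicates) over the wild-type's.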

Row | Variant | yeast fitness (ln)
1 | U2C C46U A70G | 0.000328
2 | U2C A43C C46U | 0.00393
3 | U2C A43C C46U C66U C71U | -0.19
4 | U2C C66U A70G | -0.00448
5 | U2C C66U A70U | -0.0706
6 | U2C C46U C66U A70U C71U | -0.155
7 | U2C C27U A43C C66U A70U C71U | -0.343
8 | U2C C27U C66U A69G A70U C71U | -0.453
9 | U2C C27U A43C A69G C71U | -0.144
10 | U2C G6A A43C C46U C66U A69G C71U | -0.332
11 | U2C C27U C46U C66U A69G A70U | -0.137
12 | U2C C27U C46U C66U A69G A70G | -0.0845
13 | G1A U2G G6U C66U A69G A70U | -0.386
14 | U2C C27U C66U A69G A70G | -0.185
15 | U2C C27U C66U A69G A70U | -0.188
16 | G1A U2G G6U C66A C71U | -0.193
17 | G1A U2G G6U C66U A70G C71U | -0.264
18 | U2C C27U A43C C46U C66U A69G C71U | -0.281
19 | U2C G6A A43C C46U A70U C71U | -0.09
20 | U2C A43C C66A A69G A70G C71U | -0.168
21 | U2C G6A A43C C66A A69G A70G C71U | -0.218

Row | Variant | yeast fitness (ln)
22 | U2C C66U A70G C71U | -0.0234
23 | U2C C27U A43C C66A A70U | -0.145
24 | U2C C27U A43C C66A A70G | -0.0848
25 | U2C C46U A69G A70U | -0.0822
26 | U2C C46U A69G A70G | -0.016
27 | U2C A43C C46U A70U C71U | -0.0761
28 | G1A U2G G6U C66A A70U | -0.329
29 | U2C A43C C46U C66A A70U | -0.0333
30 | U2C A43C C46U C66A A70G | -0.058
31 | U2C A43C C66U A69G A70G C71U | -0.23
32 | U2C C46U C66U A70U | -0.2
33 | U2C C46U C66U A70G | 0.0022
34 | U2C C27U C46U C66U A70G | -0.04
35 | U2C C27U C46U C66U A70U | -0.0783
36 | U2C C27U A43C C46U A69G A70G C71U | -0.0222
37 | U2C C27U A43C C46U A70G | -0.0098
38 | U2C C27U A43C C46U A70U | -0.14
39 | U2C C46U C66U A69G A70U | -0.0518
40 | U2C C46U C66U A69G A70G | -0.02
41 | U2C C27U A70G | -0.0415
42 | U2C C27U A70U | -0.0757

Row | Variant | yeast fitness (ln)
43 | U2C C46U C66U A69G C71U | -0.145
44 | U2C G6A A43C C71U | -0.0318
45 | U2C C27U C66U A69G A70G C71U | -0.529
46 | U2C C27U C46U A69G C71U | -0.104
47 | U2C C27U C46U A70U | -0.0474
48 | U2C C27U C46U A70G | -0.0268
49 | G1A U2G G6U C66A A70G C71U | -0.525
50 | U2C G6A A43C C46U C66U A70G | -0.0107
51 | U2C G6A A43C C46U C66U A70U | -0.209
52 | U2C C66U C71U | -0.0912
53 | U2C C46U C66U A69G A70G C71U | -0.0462
54 | U2C C27U C71U | -0.273
55 | U2C C27U A69G | -0.23
56 | U2C A43C C46U C66U A69G A70U C71U | -0.39
57 | U2C C27U C46U C66A A69G A70G C71U | -0.106
58 | U2C C66A A69G A70G C71U | -0.105
59 | U2C A43C C46U C71U | -0.193
60 | U2C A43C C66U A69G A70U C71U | -0.605
61 | U2C C27U C66A A70G C71U | -0.157
62 | U2C G6A A43C C46U C71U | -0.0721
63 | G1A U2G G6U C66U A69G A70U C71U | -0.553

Row | Variant | yeast fitness (ln)
64 | U2C A43C A69G A70G C71U | -0.0143
65 | U2C G6A A43C C46U C66A | -0.2
66 | U2C G6A A43C C46U C66U | -0.0992
67 | U2C G6A A43C C66U A70U | -0.06
68 | U2C G6A A43C C66U A70G | -0.0213
69 | U2C C27U C46U A69G A70U | -0.198
70 | U2C C27U C46U A69G A70G | -0.0283
71 | U2C C66A A69G A70G | -0.0883
72 | U2C C66A A69G A70U | -0.0958
73 | U2C G6A A43C C46U C66A C71U | -0.127
74 | U2C C46U C66U A69G | -0.224
75 | U2C C27U A43C C66A A70G C71U | -0.111
76 | U2C C46U | 0.0244
77 | U2C G6A A43C C46U C66U A69G A70U C71U | -0.319
78 | U2C A43C C46U A69G A70G C71U | -0.00607
79 | U2C A43C C66A A69G A70U C71U | -0.368
80 | U2C C27U A69G A70G C71U | -0.0353
81 | U2C A43C | -0.0265
82 | U2C C27U A43C C66A A70U C71U | -0.319
83 | U2C A43C C46U C66A A69G A70G C71U | -0.097
84 | U2C C66U A69G C71U | -0.311

Reference: the RNAGym collection of RNA variant scans (doi:10.1038/s41586-018-0170-7)
